Columns and labels:
[1] = target: Ornithine decarboxylase (Mus musculus) (UniProt P00860); assay: Inhibitory effect of compound on the induction of ornithine decarboxylase in CD-1 mouse.
Oryctolagus cuniculus [2] = species: Oryctolagus cuniculus; assay: Percentage inhibition of cholesterol-3-sulfate activity rabbit at 10 nM.; type: functional; design: scale not given: the % may be the effect or the level left
Procedure, shortened: (§1)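 Rabbit tracheal epithelial cells in supplemented Ham's F12, given retinoid (0.1 or 10 nM) in Me₂SO from day 5 for 5 days. Cells were labeled 22 h with 25 μCi/mL Na₂³⁵SO₄, trypsinized, and extracted with CHCl₃/MeOH. Inhibition of ³⁵SO₄ incorporation into cholesterol 3-sulfate was measured relative to control.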

Oryctolagus cuniculus [3] = species: Oryctolagus cuniculus; assay: Percentage inhibition of cholesterol-3-sulfate activity in rabbit at 0.1 nM.; type: functional
Procedure, shortened: as §1

[4] = Inhibitory dose against tracheal organ culture reversal of keratinization; type: functional; conditions: Cricetulus griseus, Trachea; read-out: ID50 (the source's name)
Procedure, shortened: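 Retinoid-deficient hamster tracheas in organ culture, scored for reversal of keratinization. At least six cultures per retinoid concentration; ID50 by polynomial interpolation.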

F9 [5] = assay: Ability to displace [3H]all-trans-retinoic acid from F9 embryonal carcinoma cells, was assessed in a F9 laminin release assay; type: functional; conditions: Mus musculus, F9, 96 h; read-out: ED50 (the source's name)
Oryctolagus cuniculus [6] = species: Oryctolagus cuniculus; assay: Percentage inhibition of Transglutaminase activity in rabbit at 0.1 nM.; design: scale not given: the % may be the effect or the level left
Procedure, shortened: (§2)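 Rabbit tracheal epithelial cells on fibronectin/BSA/vitrogen-coated dishes in supplemented Ham's F12, treated with retinoid in Me₂SO from day 5 for 5 days. Cells were sonicated in PBS with 10 mM dithiothreitol, and transglutaminase activity was measured as [³H]putrescine incorporation into casein, in triplicate.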

[7] = target: Cellular retinoic acid-binding protein 1 (Gallus gallus) (UniProt P40220); assay: Concentration of compound required to inhibit binding of 2.5 uM [3H]all-trans-retinoic acid by 50% in chick
Cellular retinoic acid-binding protein 1 (Gallus gallus), sequence (P40220 whole entry): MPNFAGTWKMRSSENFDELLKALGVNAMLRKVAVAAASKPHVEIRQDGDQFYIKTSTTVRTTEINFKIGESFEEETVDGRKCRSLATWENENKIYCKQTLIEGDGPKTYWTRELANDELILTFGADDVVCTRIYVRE
Procedure, shortened: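 Chick embryo skin CRABP (12–13-day), with albumin removed on Affi-Gel Blue. Eluates (1 mg protein/0.4 mL) were incubated with saturable [³H]-all-trans-retinoic acid ± 1-, 5-, 10- or 25-fold molar excess of unlabeled retinoid. Free ligand was removed with dextran-coated charcoal, followed by filtration and counting of bound radioactivity. Nonspecific binding was defined with 25-fold excess of retinoic acid. ID50 from semilog plots.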

Oryctolagus cuniculus [8] = species: Oryctolagus cuniculus; assay: cross-linked envelope inhibition assay was performed at 10 nM compound concentration; type: functional; design: scale not given: the % may be the effect or the level left
Procedure, shortened: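 Rabbit tracheal epithelial cells exposed to 1 × 10⁻⁸ M retinoid from day 6 of culture. Cross-linked envelope formation was determined on day 12, in triplicate.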

Oryctolagus cuniculus [9] = species: Oryctolagus cuniculus; assay: Percentage inhibition of Transglutaminase activity in rabbit at 10 nM.
Procedure, shortened: as §2

F9 [10] = assay: Ability to displace 3 uM retinoid and [3H]all-trans-retinoic acid in F9 embryonal carcinoma cells using F9 Plasminogen Activator releasing assay; type: functional; conditions: Mus musculus, F9, 4 days; read-out: ED50 (the source's name)
[11] = (§3) Inhibition of binding of [3H]all-trans-retinoic acid to cellular retinoic acid binding protein at 3 uM compound concentration, in rat; design: scale not given: the % may be the effect or the level left
Procedure, shortened: (§4)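 CRABP partially purified from rat testis. Competition of 3 μM retinoid with [³H]-all-trans-retinoic acid, bound ligand separated by Sephadex G-25 gel filtration on 2-mL columns. Triplicate measurements.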

[12] = as §3; type: functional; design: scale not given: the % may be the effect or the level left
Procedure, shortened: as §4

[13] = target: Cellular retinoic acid-binding protein 1 (Gallus gallus) (UniProt P40220)

Ornithine decarboxylase (Mus musculus), sequence (P00860 whole entry, looked up): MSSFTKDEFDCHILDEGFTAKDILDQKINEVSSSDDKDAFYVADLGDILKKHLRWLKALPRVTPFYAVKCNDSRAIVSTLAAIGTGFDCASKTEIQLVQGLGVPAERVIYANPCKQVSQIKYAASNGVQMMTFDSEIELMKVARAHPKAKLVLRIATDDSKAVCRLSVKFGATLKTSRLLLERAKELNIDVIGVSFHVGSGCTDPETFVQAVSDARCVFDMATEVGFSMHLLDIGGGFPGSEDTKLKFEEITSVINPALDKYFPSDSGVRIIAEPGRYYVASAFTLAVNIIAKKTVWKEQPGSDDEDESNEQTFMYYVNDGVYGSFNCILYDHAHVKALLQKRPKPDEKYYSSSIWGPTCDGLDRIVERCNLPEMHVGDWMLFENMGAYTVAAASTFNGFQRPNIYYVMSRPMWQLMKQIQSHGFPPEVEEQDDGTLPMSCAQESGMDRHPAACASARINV

| SMILES | ID50 [1] | Control (Oryctolagus cuniculus [2]) | Cholesterol sulfate synthesis (% of control) (Oryctolagus cuniculus [3]) | IC50 [4] | EC50 (F9 [5]) | Control (Oryctolagus cuniculus [6]) | ID50 [7] | Control (Oryctolagus cuniculus [8]) | Transglutaminase activity (% of control) (Oryctolagus cuniculus [9]) | EC50 (F9 [10]) | Control [11] | Control [12] | ID50 [13] |
| --- | --- | --- | --- | --- | --- | --- | --- | --- | --- | --- | --- | --- | --- |
| CC1(C)CCC(C)(C)c2cc(C3C[C@H]3c3ccc(C(=O)O)cc3)ccc21 (stereo not given in full) | 3.2 nM | 2% | 73% | > 0.1 nM | 90 nM | 130% | 4800 nM | <1% | 23% | 2 nM |  |  |  |
| C/C(=C\c1ccc2c(c1)C(C)(C)CCC2(C)C)c1ccc(C(=O)O)cc1 | 0.03 nM | 1% | 2% | 0.007 nM | 1.5 nM | 10% | 1000 nM | 0% | 5% | 0.7 nM | 27% |  |  |
| CC1(C)CCC(C)(C)c2cc(-c3ccc4cc(C(=O)O)ccc4c3)ccc21 | 2.2 nM | 2% | 15% | 0.003 nM | 31 nM |  | 1600 nM | <1% | 9% | 1 nM | 91% |  |  |
| C/C(=C\c1ccc(C(=O)O)cc1)c1ccc2c(c1)C(C)(C)CCC2(C)C | 0.03 nM | 1% | 6% | 0.002 nM | 1.5 nM |  | 800 nM | <1% | 1% | 0.08 nM | 100% |  |  |
| C/C(=C(/C)c1ccc2c(c1)C(C)(C)CCC2(C)C)c1ccc(C(=O)O)cc1 | 142 nM | 33% | 73% | > 10 nM | > 100 nM |  | 1000 nM | 100% | 68% | > 10 nM |  |  |  |
| CC1(C)CCC(C)(C)c2cc3cc(-c4ccc(C(=O)O)cc4)ccc3cc21 | 0.07 nM | 2% | 13% | 0.01 nM | 0.2 nM | 12% | 800 nM | <1% | 14% | 0.3 nM |  |  |  |
| CC1=C(/C=C/C(C)=C/C=C/C(C)=C/C(=O)O)C(C)(C)CCC1 [TRETINOIN] | 0.04 nM | 5% | 100% | 0.01 nM | 1.5 nM |  |  | <1% | 15% | 0.1 nM |  | 91% | 1000 nM |
| Cc1cc2c(cc1-c1ccc3cc(C(=O)O)ccc3c1)C(C)(C)CCC2(C)C | 0.4 nM | 2% | 12% | 0.02 nM | > 100 nM | 37% | 4800 nM | <1% | 11% | 0.5 nM |  |  |  |
| Cc1c(-c2ccc3c(c2)C(C)(C)CCC3(C)C)ccc2cc(C(=O)O)ccc12 | 66 nM | 14% | 187% | 0.08 nM | > 5000 nM | 114% | 15000 nM | 5% | 47% | 3 nM |  |  |  |

Reference: ChEMBL document CHEMBL1124521, “Effect of structural modifications in the C7-C11 region of the retinoid skeleton on biological activity in a series of aromatic retinoids” (1989)
